The source made the active and inactive calls.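 How the source made its calls: active means viability at or below 30% in both replicate assays; inconclusive means viability at or below 30% in just one of the two assays; inactive means the rest.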
test: HUVEC growth inhibition – cell-based, human, primary screen (AID 575); settings: HUVEC proliferation, CellTiter-Glo luminescence, 72 h; at 10 µM; active compounds read low;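 further: 100% = median of untreated cell wells with 0.1% DMSO on each plate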
In short: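 Test system – primary HUVEC, no more than 12 passages · Dosing – one dose, 10 µM final, 0.1% DMSO · Times – 72 h treatment at 37 °C · Measured by – ATP-based CellTiter-Glo luminescent read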

Structure (SMILES)	viability
CC(C)(C)C(O)C(Oc1ccc(Cl)cc1)n1cncn1 (stereo not given)	88.2% (inactive)
COc1cc(/C=N/n2cnnc2)ccc1OC(=O)N(C)C	99.5% (inactive)
Nc1ccnn1C1CCNCC1	97% (inactive)
COC(=O)c1c(C)n(Cc2ccc3c(c2)OCO3)c2ccc(O)cc12	54.5% (inactive)
O=C(c1ccc(CS(=O)(=O)c2ccccc2)o1)N1CCC2(CC1)OCCO2	96.5% (inactive)
COc1cc(C2NCc3ccccc3-n3cccc32)ccc1O (stereo not given)	105% (inactive)
COc1ccc(CN2CCN(C(=O)Cc3ccccc3)CC2)c(OC)c1	89.9% (inactive)
CC(C)OC(=O)c1c(N)n(CC2CCCO2)c2nc3ccccc3nc12 (stereo not given)	102% (inactive)
O=C(c1sc2ccccc2c1Cl)N1CCC2(CC1)OCCO2	94.7% (inactive)
CSc1ccc(C(=O)C(C)(C)N2CCOCC2)cc1	112% (inactive)
CCCCCCC(N)CC(=O)O (stereo not given)	95.1% (inactive)
CC(C)(C)OC(=O)c1c(N)n(Cc2ccco2)c2nc3ccccc3nc12	62.5% (inactive)
c1cncc(CNC2=NCCCCC2)c1	96.6% (inactive)
COc1ccccc1-n1c(O)c(C=NCc2ccc3c(c2)OCO3)c(=O)[nH]c1=O	81.3% (inactive)
O=C(CCCOc1ccc(Cl)cc1Cl)N1CCC2(CC1)OCCO2	93.3% (inactive)
Cc1oc2ccc(OC(=O)N(C)C)cc2c1C(=O)OC(C)C	92.4% (inactive)
Oc1ccc(C2NCc3ccccc3-n3cccc32)cc1Cl (stereo not given)	112% (inactive)
O=c1[nH]c(=O)n(-c2ccc(F)cc2)c(O)c1C=Nc1ccccc1N1CCCC1	73.9% (inactive)
CCOC(=O)C1CCCCC12C(C#N)=C(N)Oc1n[nH]c(C)c12 (stereo not given)	96% (inactive)
COCCOC(=O)C1=C(N)Oc2c(c(=O)oc3ccccc23)C1c1ccncc1 (stereo not given)	98.5% (inactive)

Structure (SMILES)	viability
CCN1CCN(c2ncnc3ccc(Br)cc23)CC1	59.2% (inactive)
CCOP(=S)(OCC)c1ccc(N(C)C)cc1	93.6% (inactive)
NC(=O)CSP(=O)(c1ccccc1)c1ccccc1	109% (inactive)
Nc1ccc(C2(c3ccc(N)cc3)CN3CCC2CC3)cc1	85.5% (inactive)
CN(C)c1cc(N)c2c(n1)CCC2 (tested in a mixture with another compound)	102% (inactive)
CCOc1ccc(-n2c(O)c(C=NCCN3CCNCC3)c(=O)[nH]c2=O)cc1	100% (inactive)
CC(=NCCCO)c1c(O)n(Cc2ccccc2)c(=O)[nH]c1=O	98.6% (inactive)
Cc1cc(N2C(=O)C3CCCN3C2c2cccc(Cl)c2)no1 (stereo not given)	89.3% (inactive)
COc1ccc(S(=O)(=O)NC(CC(=O)N2CCC3(CC2)OCCO3)c2ccco2)cc1 (stereo not given)	101% (inactive)
COc1ccccc1N1CCN(Cc2c(F)cccc2F)CC1	107% (inactive)
CSc1ccc(CNC2CN3CCC2CC3)cc1 (stereo not given)	91.2% (inactive)
Cc1ccc(C)c(NC2=NCCCS2)c1	91.9% (inactive)
CC1=C(C(=O)OC(C)C)[C@]2(C(=O)N(CC(N)=O)c3ccccc32)C(C#N)=C(N)O1	110% (inactive)
CCCCn1c(O)c(C(C)=NCCc2ccccc2)c(=O)[nH]c1=O	95.6% (inactive)
O=C1C2CCCN2C(c2ccc(Cl)c(Cl)c2)N1c1ccccn1 (stereo not given)	107% (inactive)
COC(=O)CC1(Cc2ccccc2)C(=O)NC(=O)NC1=O	86.8% (inactive)
Cc1ccc(S(=O)(=O)Cc2ccc(C(=O)N3CCC4(CC3)OCCO4)o2)cc1	103% (inactive)
O=C1CC(N2CCC(n3c(=O)[nH]c4ccccc43)CC2)C(=O)N1c1ccc(F)cc1 (stereo not given)	80.7% (inactive)
CCOc1cc2[nH]c(=S)n(CCCC(=O)N3CCC4(CC3)OCCO4)c(=O)c2cc1OCC	78.2% (inactive)
CC(=NCc1ccc2c(c1)OCO2)c1c(O)n(C)c(=O)n(C)c1=O	92.8% (inactive)

Reference: PubChem BioAssay
